The record followed here is ChEMBL document CHEMBL1134972, “Discovery of a potent and selective COX-2 inhibitor in the alkoxy lactone series with optimized metabolic profile” (Bioorg Med Chem Lett, 2002).

Data set [1] deals with Rattus norvegicus. The data set can be described thus: Antiinflammatory activity by using Rat paw edema assay. The format is functional. The essentials: (§1)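 Rat in vivo models (paw edema, pyresis, hyperalgesia, adjuvant arthritis), with activity expressed as ED50 in mg/kg.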
Data set [2] in a line: Cmax in rat. Particulars: in vivo; call rule not given here. The format is ADME, organism-based. The essentials: (§2)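 Rat pharmacokinetics at a 10 mg/kg dose, reporting half-life, Cmax (μM) and bioavailability (%).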
The species entered for data set [3] is Rattus norvegicus. The data set can be described thus: Antiinflammatory activity by using Rat adjuvant arthritis assay. It is filed as functional. An outline of the steps: as §1
The species named for data set [4] is Rattus norvegicus. The data set can be described thus: Antiinflammatory activity by using Rat hyperalgesia assay. The format is functional. An outline of the steps: as §1
Data set [5] deals with Prostaglandin G/H synthase 1 (Homo sapiens, UniProt P23219). The data set is described as follows: In vitro inhibitory potency against Prostaglandin G/H synthase 1 in human whole blood assay. The format is tissue-based.
Data set [6] is filed under the species Rattus norvegicus. The data set is described as follows: Antiinflammatory activity by using Rat pyresis assay. It is filed as functional. An outline of the steps:
as §1

Data set [7] can be described thus: Half-life in rat. Particulars: in vivo. It is filed as ADME, organism-based. An outline of the steps: as §2
Data set [8] has as its target T1, Prostaglandin G/H synthase 2 (Homo sapiens, UniProt P35354).
T1 sequence (P35354 whole entry): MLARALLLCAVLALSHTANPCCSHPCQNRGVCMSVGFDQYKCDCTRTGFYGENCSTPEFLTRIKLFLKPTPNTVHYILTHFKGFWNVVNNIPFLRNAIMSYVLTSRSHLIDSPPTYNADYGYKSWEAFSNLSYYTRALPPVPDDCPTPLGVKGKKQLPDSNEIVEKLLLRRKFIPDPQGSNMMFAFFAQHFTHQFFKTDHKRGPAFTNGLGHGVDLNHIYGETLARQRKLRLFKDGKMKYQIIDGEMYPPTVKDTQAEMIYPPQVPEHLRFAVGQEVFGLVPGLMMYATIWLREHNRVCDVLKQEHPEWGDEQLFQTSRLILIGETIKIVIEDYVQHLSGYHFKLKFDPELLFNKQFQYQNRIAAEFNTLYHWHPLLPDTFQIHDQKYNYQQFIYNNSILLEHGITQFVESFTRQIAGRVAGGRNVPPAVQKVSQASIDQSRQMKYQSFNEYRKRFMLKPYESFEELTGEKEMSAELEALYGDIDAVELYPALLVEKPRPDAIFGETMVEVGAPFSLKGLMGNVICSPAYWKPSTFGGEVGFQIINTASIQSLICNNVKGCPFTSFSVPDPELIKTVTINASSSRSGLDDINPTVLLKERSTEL
The data set can be described thus: In vitro inhibitory potency against Prostaglandin G/H synthase 2 in human whole blood assay. It is filed as tissue-based.

The nature of data set [9]: Bioavailability in rat. It is filed as ADME, organism-based. Particulars: in vivo. The essentials: as §2

Chain of Prostaglandin G/H synthase 1 (P23219 whole entry): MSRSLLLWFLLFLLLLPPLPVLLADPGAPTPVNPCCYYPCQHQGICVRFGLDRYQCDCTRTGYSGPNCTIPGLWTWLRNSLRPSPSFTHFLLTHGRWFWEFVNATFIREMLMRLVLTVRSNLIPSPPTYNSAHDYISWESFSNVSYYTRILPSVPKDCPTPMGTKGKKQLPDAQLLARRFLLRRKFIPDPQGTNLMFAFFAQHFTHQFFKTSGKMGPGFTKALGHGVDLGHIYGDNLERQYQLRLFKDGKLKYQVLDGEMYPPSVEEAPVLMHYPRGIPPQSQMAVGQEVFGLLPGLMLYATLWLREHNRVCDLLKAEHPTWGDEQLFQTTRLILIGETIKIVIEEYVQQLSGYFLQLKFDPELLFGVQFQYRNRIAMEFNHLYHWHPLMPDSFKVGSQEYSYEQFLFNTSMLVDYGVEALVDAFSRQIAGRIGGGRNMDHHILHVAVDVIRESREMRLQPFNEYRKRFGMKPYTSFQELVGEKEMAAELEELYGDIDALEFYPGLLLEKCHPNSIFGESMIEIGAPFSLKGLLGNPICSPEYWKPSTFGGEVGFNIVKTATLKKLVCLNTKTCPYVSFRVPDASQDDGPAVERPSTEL

In the case of `CC(C)OC1=C(c2ccc(S(C)(=O)=O)cc2)C(C)(C)OC1=O`, the ED50 in data set [1] came to 0.8 mg/kg; in data set [3], 0.3 mg/kg; in data set [4] it was 0.8 mg/kg; in [6], 0.3 mg/kg. The compound also showed a maximum concentration (Cmax) in data set [2] of 15 µM. Also, the IC50 in [5] (read-out: IC50) was over 100000 nM. Further, the half-life in data set [7] is 7.1 h.
As for `CC(C)OC1=C(c2ccc(S(C)(=O)=O)cc2)C(C)(CC(F)(F)F)OC1=O` (stereo not given), the IC50 entry in data set [5] was “Not Active”.
For the compound `CC[C@]1(C)OC(=O)C(OC(C)C)=C1c1ccc(S(C)(=O)=O)cc1`, the ED50 was found to be 1.2 mg/kg in [1], 3.3 mg/kg in data set [3], 0.7 mg/kg in [4] and 0.7 mg/kg in data set [6]. For the same compound, the IC50 in data set [8] is 400 nM; in data set [5] (read-out: IC50) it was over 86000 nM. In addition, the Cmax in data set [2] was 1.7 µM. Also, the bioavailability in data set [9] was determined as 100%. Moreover, the half-life in data set [7] was 2 h.
On to `CC[C@@]1(C)OC(=O)C(OC(C)C)=C1c1ccc(S(C)(=O)=O)cc1` (single isomer, unassigned), for which the ED50 is 4.5 mg/kg in data set [1] and 4.9 mg/kg in data set [6]. The IC50 in [8] was 500 nM; in data set [5] (read-out: IC50), over 100000 nM. Further, in data set [7], the half-life is under 2 h.
For the compound `COc1ccc2c(c1)c(CC(=O)O)c(C)n2C(=O)c1ccc(Cl)cc1` [INDOMETHACIN], the ED50 in data set [1] is 2 mg/kg; in data set [3], 0.2 mg/kg; in data set [4] it was 1.4 mg/kg; in data set [6], 1 mg/kg.
Taken in the same sequence, the figures for `CS(=O)(=O)c1ccc(C2=C(c3ccccc3)C(=O)OC2)cc1` [ROFECOXIB] were 1.5 mg/kg, 0.8 mg/kg, 1 mg/kg and 0.2 mg/kg.

The ED50 is the midpoint of the dose-response relation. Usually Cmax stands for the peak of the concentration-time curve. For orientation: IC50 means the midpoint of a concentration-inhibition curve. As usually defined, the half-life is the time in which the quantity being followed falls by half. The low end stands for rapid decline, the high end for slow decline. One may read the bioavailability as dose-corrected exposure relative to a reference, in per cent.
